Experimental data from different studies.
Target: Carbonic anhydrase 2 (CA2, Homo sapiens, UniProt P00918)
Effect on: enzyme activity
Mode: inhibitor

Compound | method | pH | quantity | result
NCCCC(=O)Nc1nnc(S(N)(=O)=O)s1 | stopped-flow | – | Ki | 65.7 nM
OC1CCN(c2ccc(/C=N/NC(=S)NCc3ccccc3)cc2)CC1 | absorbance | – | IC50 | 504 nM
NS(=O)(=O)c1ccc(Nc2nc(-c3cc4cc(Br)ccc4oc3=O)cs2)c(Br)c1 | absorbance | – | IC50 | 5860 nM
CC[C@H]1OC(=O)[C@H](C)[C@@H](O[C@H]2C[C@@](C)(OC)[C@@H](O)[C@H](C)O2)[C@H](C)[C@@H](O[C@@H]2O[C@H](C)C[C@H](N(C)C)[C@H]2O)[C@](C)(O)C[C@@H](C)CN(C)[C@H](C)[C@@H](O)[C@]1(C)O | absorbance | pH 7.4 | IC50 | 13000 nM
O=C(O)c1ccc(Nc2nc(-c3cc4cc(Br)ccc4oc3=O)cs2)cc1 | absorbance | – | IC50 | 1290 nM
CC(C)CNC(=S)N/N=C/c1ccc(N2CCC(O)CC2)cc1 | absorbance | – | IC50 | 695 nM
NS(=O)(=O)c1nnc(NC(=O)CCC2CCCCO2)s1 (stereo not drawn) | stopped-flow | – | Ki | 0.84 nM
O=C(O)COCCN1CCN(C(c2ccccc2)c2ccc(Cl)cc2)CC1 (stereo not drawn) | absorbance | pH 7.4 | IC50 | 15200 nM
OC1CCN(c2ccc(/C=N/NC(=S)Nc3ccc(Br)cc3)cc2)CC1 | absorbance | – | IC50 | 332 nM
CN(C/C=C/C#CC(C)(C)C)Cc1cccc2ccccc12 | absorbance | pH 7.4 | IC50 | 32200 nM
Cc1ccccc1C(=O)Nc1nnc(S(N)(=O)=O)s1 | stopped-flow | – | Ki | 25.6 nM
O=c1[nH]c(=O)n([C@H]2C[C@H](O)[C@@H](CO)O2)cc1/C=C/Br | absorbance | pH 7.4 | IC50 | 11800 nM
NS(=O)(=O)c1nnc(NC(=O)CCCC2CCCCC2)s1 | stopped-flow | – | Ki | 8.8 nM
OC1CCN(c2ccc(/C=N/NC(=S)Nc3cccc(Cl)c3Cl)cc2)CC1 | absorbance | – | IC50 | 267 nM
CN(C)CCC(c1ccccc1)c1ccccn1 (stereo not drawn) | absorbance | pH 7.4 | IC50 | 22200 nM
